Publication PMC9061760 (RSC Advances, 2019)
Several values for one entry are separate records, joined by “and”; a condition that tells them apart may be missing. Equal values may be shown once.

What was measured:
[1] = Steady state UV/Vis absorption; assay type: physicochemical; conditions: for ε 355 (extinction coefficient): 355 nm
Laser flash photolysis = assay type: physicochemical; conditions: excitation 355 nm, 30 mJ, 0.4 mM in 5× PBS buffer, pH 7
Procedure, shortened: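 Transient absorption after a single 355 nm pulse (third harmonic) from a Nd:YAG laser at 30 mJ pulse energy. Test compound at 0.4 mM in 5× PBS buffer, pH 7, in a 1 cm × 1 cm cuvette. The kinetic trace of the transient species, assigned to the nitronate, was followed over time to obtain its decay.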

N[C@@H](CC(=O)O)C(=O)OC(C(=O)O)c1ccccc1[N+](=O)[O-].O=C(O)C(F)(F)F (mixture of isomers) [1a, α-carboxynitrobenzyl L-aspartate]
ε 355 (extinction coefficient) [1]: 430 M⁻¹ cm⁻¹

N[C@@H](CC(=O)O)C(=O)OC(C(=O)O)c1cc2c(cc1[N+](=O)[O-])OCO2.O=C(O)C(F)(F)F (stereo partly drawn) [1b, α-carboxynitropiperonyl L-aspartate]
time constant of nitronate decay observed at 430 nm (Laser flash photolysis): 0.87 ms and 0.87 ± 0.04 ms | λmax (additional absorption band) [1]: 365 nm | ε 355 (extinction coefficient) [1]: 4060 M⁻¹ cm⁻¹ | extinction coefficient at λmax ([1]; at 365 nm): ~ 4000 M^−1 cm^−1
